# Measurements: ChEMBL document CHEMBL1137484, “Design and synthesis of opioidmimetics containing 2',6'-dimethyl-L-tyrosine and a pyrazinone-ring platform” (Bioorg Med Chem Lett, 2007)
# How the values were obtained:
# [1] = target: T1, Delta-type opioid receptor (Mus musculus, UniProt P32300); assay: Antagonist activity at delta opioid receptor in mouse vas deferens; format: functional, tissue-based; conditions: read-out: pA2 (converted)
# Method in brief: (§1)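 Antagonism given as pA2: the negative log of the antagonist concentration (M) that doubles the agonist concentration needed to restore the original response. The agonist was deltorphin II in MVD (delta) and endomorphin 2 in GPI (mu).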
# [2] = target: Delta-type opioid receptor (Mus musculus) (UniProt P32300); assay: Agonist activity at delta opioid receptor in mouse vas deferens assessed as inhibition of electrically-stimulated muscle contraction at 10 uM; format: functional, tissue-based
# Sequence of Delta-type opioid receptor (Mus musculus) (P32300 whole entry): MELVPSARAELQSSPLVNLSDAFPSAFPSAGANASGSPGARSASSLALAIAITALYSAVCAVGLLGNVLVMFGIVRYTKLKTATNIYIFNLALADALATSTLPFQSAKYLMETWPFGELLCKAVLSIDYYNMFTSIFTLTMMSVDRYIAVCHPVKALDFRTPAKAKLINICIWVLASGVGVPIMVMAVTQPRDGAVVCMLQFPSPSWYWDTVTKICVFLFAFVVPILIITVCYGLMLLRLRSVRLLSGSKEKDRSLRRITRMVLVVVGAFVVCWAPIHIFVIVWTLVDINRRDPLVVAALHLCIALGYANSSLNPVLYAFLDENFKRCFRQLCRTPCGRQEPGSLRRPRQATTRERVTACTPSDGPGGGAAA
# Homo sapiens = species on record: Homo sapiens; assay: Selectivity for human mu opioid receptor over human delta opioid receptor
# [3] = target: Mu-type opioid receptor (Cavia porcellus) (UniProt P97266); assay: Agonist activity at mu opioid receptor in guinea pig ileum assessed as inhibition of electrically-stimulated muscle contraction at 10 uM; format: functional, tissue-based
# Sequence of Mu-type opioid receptor (Cavia porcellus) (P97266 whole entry): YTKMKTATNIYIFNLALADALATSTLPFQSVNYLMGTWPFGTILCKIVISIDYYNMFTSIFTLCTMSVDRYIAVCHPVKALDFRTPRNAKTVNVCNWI
# [4] = target: Delta-type opioid receptor (Homo sapiens, UniProt P41143); assay: Displacement of [3H]deltorphin 2 from delta opioid receptor
# Sequence of Delta-type opioid receptor (Homo sapiens, UniProt P41143) (P41143 whole entry): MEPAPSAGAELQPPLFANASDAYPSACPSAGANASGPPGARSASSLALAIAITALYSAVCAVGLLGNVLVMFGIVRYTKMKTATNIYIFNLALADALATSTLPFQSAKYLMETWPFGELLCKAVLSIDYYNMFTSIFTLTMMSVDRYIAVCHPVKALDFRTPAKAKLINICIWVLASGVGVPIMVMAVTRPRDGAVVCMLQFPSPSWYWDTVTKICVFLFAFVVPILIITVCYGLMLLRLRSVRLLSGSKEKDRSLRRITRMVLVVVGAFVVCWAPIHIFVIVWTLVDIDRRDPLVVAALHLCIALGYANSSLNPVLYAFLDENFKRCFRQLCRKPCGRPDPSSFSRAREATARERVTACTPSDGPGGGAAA
# [5] = target: T1, Delta-type opioid receptor; assay: Agonist activity at delta opioid receptor in mouse vas deferens assessed as inhibition of electrically-stimulated muscle contraction; format: functional, tissue-based
# Method in brief: (§2)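 Reference agonists run alongside: deltorphin II for delta in mouse vas deferens (MVD) and endomorphin 2 for mu in guinea pig ileum (GPI).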
# Mu-type opioid receptor [6] = target: T2, Mu-type opioid receptor (Cavia porcellus, UniProt P97266); assay: Antagonist activity at mu opioid receptor in guinea pig ileum; format: functional, tissue-based; conditions: read-out: pA2 (converted); method in brief: as §1
# T2 sequence (P97266 whole entry): as the sequence (P97266 whole entry) above
# Mu-type opioid receptor [7] = target: T2, Mu-type opioid receptor; assay: Agonist activity at mu opioid receptor in guinea pig ileum assessed as inhibition of electrically-stimulated muscle contraction; format: functional, tissue-based; method in brief: as §2
# Mu-type opioid receptor [8] = target: Mu-type opioid receptor (Homo sapiens, UniProt P35372); assay: Displacement of [3H]DAMGO from human mu opioid receptor
# Sequence of Mu-type opioid receptor (Homo sapiens, UniProt P35372) (P35372 whole entry): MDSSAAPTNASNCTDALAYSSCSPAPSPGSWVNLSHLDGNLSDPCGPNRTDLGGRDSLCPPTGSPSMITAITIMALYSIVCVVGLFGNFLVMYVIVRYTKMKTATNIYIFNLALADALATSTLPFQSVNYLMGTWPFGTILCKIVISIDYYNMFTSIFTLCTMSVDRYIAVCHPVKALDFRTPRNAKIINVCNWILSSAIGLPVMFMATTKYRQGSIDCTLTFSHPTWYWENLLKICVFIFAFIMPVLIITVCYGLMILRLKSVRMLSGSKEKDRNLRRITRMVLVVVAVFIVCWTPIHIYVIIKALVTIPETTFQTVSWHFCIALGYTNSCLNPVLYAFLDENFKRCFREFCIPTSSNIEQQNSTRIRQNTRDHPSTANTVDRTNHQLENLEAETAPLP
# T1 sequence (P32300 whole entry): as the sequence (P32300 whole entry) above
Structure (SMILES),Kb [1] [nM],inhibition [2] [%],Ratio Ki (Homo sapiens),inhibition [3] [%],Ki [4] [nM],IC50 [5] [nM],Kb (Mu-type opioid receptor [6]) [nM],IC50 (Mu-type opioid receptor [7]) [nM],Ki (Mu-type opioid receptor [8]) [nM]
Cc1cc(O)cc(C)c1C[C@H](N)C(=O)NCCCCc1[nH]c(=O)cnc1C,> 3160,28.1,6,37.1,344,> 10000,> 1000,> 10000,56.9
Cc1cc(O)cc(C)c1C[C@H](N)C(=O)NCCCc1nc(C)c(C)[nH]c1=O,> 3160,31.1,30,22.7,269,> 10000,,> 10000,8.88
Cc1c[nH]c(=O)c(CCCCNC(=O)[C@@H](N)Cc2c(C)cc(O)cc2C)n1,> 3160,25.7,119,47.6,73.8,> 10000,,> 10000,0.62
Cc1cc(O)cc(C)c1C[C@H](N)C(=O)NCc1nc(C)c(C)[nH]c1=O,1480,28.1,5.4,20.6,698,> 10000,,> 10000,129
Cc1cc(O)cc(C)c1C[C@H](N)C(=O)NCCCc1nc(C)c(CCc2ccccc2)[nH]c1=O,1350,4.1,69,,38.2,> 10000,> 1000,5550,0.55
Cc1cc(O)cc(C)c1C[C@H](N)C(=O)NCCCCc1nc(C)c(CCc2ccccc2)[nH]c1=O,447,12.8,447,,55.9,> 10000,,15.9,0.125
Cc1cc(O)cc(C)c1C[C@H](N)C(=O)NCCCCc1nc(C)c(C)[nH]c1=O,2510,26.2,18,35.1,77.7,> 10000,200,> 10000,4.23
Cc1cc(O)cc(C)c1C[C@H](N)C(=O)NCCc1nc(C)c(C)[nH]c1=O,1350,25.2,1.2,45,93.1,> 10000,,> 10000,76.5
Cc1cc(O)cc(C)c1C[C@H](N)C(=O)NCCCc1nc(C)c(Cc2ccccc2)[nH]c1=O,1230,34.6,60,36.7,59.6,> 10000,,> 10000,1
Cc1cc(O)cc(C)c1C[C@H](N)C(=O)NCCCCc1[nH]c(=O)c(C)nc1C,2340,0,14,30.1,208,> 10000,> 1000,> 10000,15.4
Cc1cc(O)cc(C)c1C[C@H](N)C(=O)NCCCCc1nc(C)c(Cc2ccccc2)[nH]c1=O,589,19.9,20,39.5,8.6,> 10000,,> 10000,0.42
Cc1cccc(C)c1Cc1[nH]c(=O)c(CCCCNC(=O)[C@@H](N)Cc2c(C)cc(O)cc2C)nc1C,245,6.4,8,,5.3,> 10000,> 1000,6270,0.66
